# Shown are actives, neighbours in structure and some others; about 3.6% of the full set was active somewhere.
# MITF TRPM1 HTS – activators of MITF-driven TRPM1 promoter activity in SK-MEL-5 cells. 0.75% of 300,000 active. activation, % at 12.5 µM. SK-MEL-5 TRPM1-promoter luciferase, 24 h; % of positive control, neutral wells = 0. AID 588334;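 active means mean activation of at least 80% with every replicate also reaching 80%; inconclusive means mean reaches 80% but some replicate falls short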;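 further: 0% = neutral control wells and 100% = parthenolide positive control wells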
# Wnt bcat act – activators of Wnt/beta-catenin signaling; activation, % at 9.35 µM; Wnt/beta-catenin reporter cell assay, activator, plate reader; AID 743398; 1.2% of 300,000 active; in the data active means activation above about 30%, passing the limit was not always enough; inconclusive means no clear call, values can overlap the other calls;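 further: 0% = neutral control wells and 100% = positive control wells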
# SR-BI HDL uptake – inhibitors of mouse SR-BI mediated HDL lipid uptake; ldlA[mSR-BI] CHO cells, DiI-HDL uptake fluorescence, 3 h; inhibition, % at 12.5 µM; 0.96% of 320,000 active;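 active means mean replicate inhibition of at least 70% and a set share of replicates each scoring 70 or more; inconclusive means meets just one of the two criteria; inactive means fails both criteria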;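 further: 0% = median of neutral control wells and 100% = median of positive control wells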
# Target sequence (Q61009 whole entry, looked up): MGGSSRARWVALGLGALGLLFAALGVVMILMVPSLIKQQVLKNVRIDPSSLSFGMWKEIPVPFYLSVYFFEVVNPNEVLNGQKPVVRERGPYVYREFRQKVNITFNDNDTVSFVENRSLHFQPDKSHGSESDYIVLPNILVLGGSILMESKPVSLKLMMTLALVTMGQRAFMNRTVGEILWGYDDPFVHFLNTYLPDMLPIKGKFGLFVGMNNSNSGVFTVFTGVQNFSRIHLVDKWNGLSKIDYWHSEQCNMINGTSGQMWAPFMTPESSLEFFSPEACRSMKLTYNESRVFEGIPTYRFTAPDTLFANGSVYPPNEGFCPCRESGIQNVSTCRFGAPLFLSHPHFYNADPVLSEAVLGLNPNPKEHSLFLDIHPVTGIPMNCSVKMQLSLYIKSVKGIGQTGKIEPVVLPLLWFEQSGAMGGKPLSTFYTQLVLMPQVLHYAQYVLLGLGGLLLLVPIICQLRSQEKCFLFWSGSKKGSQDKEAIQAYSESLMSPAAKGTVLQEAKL
# SR-BI uptake up – activators of SR-BI mediated HDL lipid uptake; CHO ldlA[mSR-BI] cells, DiI-HDL uptake fluorescence, 3 h; 100 = double the neutral-control signal; activation, % at 12.5 µM; 0.096% of 320,000 active;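 active means mean replicate activation of at least 60% and every replicate at or above 60%; inconclusive means mean or all-replicate condition met, but not both; inactive means mean below 60% and not all replicates reaching 60%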;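 further: 0% = median plate neutral-control signal and 100% = twice that signal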
#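 Material – SR-BI-overexpressing, LDLR-lacking CHO cells · Medium – BSA-supplemented, HEPES-buffered Ham's F12, pH 7.4 · Doses – single concentration · Times – compound with DiI-HDL co-incubation, 3 h at 37 °C · Measured by – bottom-read fluorescence, 550/595 nm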
# HSF1 activator – increases HSF-1 driven luciferase reporter signal. NIH3T3-HGL HSF-1 luciferase reporter, MG132, 8 h; 100% = twice DMSO control signal. activation, % at 9 µM. 1.7% of 300,000 active;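 active means mean replicate activation of at least 50% with a set share of replicates each reaching 50%; inconclusive means only one of those two conditions met; inactive means mean below 50% and too few replicates reaching it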;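 further: 0% = median of the neutral control wells and 100% = twice that signal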
# * hit, by the source's call; i = inactive; ? = inconclusive; / = no result shown.
SMILES,MITF TRPM1 HTS,Wnt bcat act,SR-BI HDL uptake,SR-BI uptake up,HSF1 activator
CCOc1cccc(C(=O)Nc2nc(-c3ccc(S(=O)(=O)N4CCOCC4)cc3)cs2)c1,-20,1,79*,-79,-33
CCSc1ccccc1C(=O)Nc1ccc([N+](=O)[O-])cc1OC,-2,0,84*,-84,2
COCCN=c1scc(-c2ccccc2)n1/N=C/c1c[nH]c2ccccc12,11,/,83*,-83,16
CCCC(=O)Nc1ccc(Oc2ccc(NC(=O)CCC)cc2)cc1,-2,-5,16,-16,-15
CCOC(=O)/C(C#N)=C/c1cc(C)n(-c2ccc(C)cc2)c1C,93*,/,6,-6,-13
Cc1cc(=O)oc2c1ccc1oc(/C(=N/O)c3ccccc3)c(C)c12,/,/,i,516*,-41
Cc1ccc(NC(=O)c2cc(-c3ccc4c(c3)OCO4)on2)cc1C,29,3,-17,17,1
Cc1ccc(-c2cc(N)n(-c3ccc(C)cc3)n2)cc1,87*,/,9,-9,9
COc1cccc(NC(=O)/C=C/c2ccco2)c1,73,68*,26,-26,-4
CC(C)n1nnnc1C1c2ccccc2C(=O)N1Cc1ccccc1 (stereo not given),/,-1,/,/,/
CC1=Nc2ccccc2N=C(N)C1c1ccccc1 (stereo not given),18,52*,-7,7,35
O=C(Cn1ccc(=O)[nH]c1=O)Nc1ccc(O)c([N+](=O)[O-])c1,-8,-5,-4,4,/
CCOc1ccc(-c2nnc(SCC(=O)N3CCNC3=O)o2)cc1,33,45*,5,-5,/
COC(=O)c1ccc(CN2C(=O)[C@]3(OCCC=C[C@H]3C)c3cc(OC)ccc32)cc1,/,1,/,/,/
COc1ccc(C/C(C)=N\NC(=O)c2c[nH]c3ccccc23)cc1OC,3,39*,-1,1,10
Cc1ccc2oc(C(=O)N3CCN(c4cccc(C)n4)CC3)c(C)c2c1,18,3,0,0,10
Cc1ccc(O)c(-c2cc(-c3ccccc3[N+](=O)[O-])[nH]n2)c1,68,/,24,-24,59*
COc1ccccc1NC(=O)Nc1nc(CC(=O)NCc2c(F)cccc2F)cs1,3,-1,72*,-72,10
CC1(C)CC(=O)C=C(c2ccc(COC(=O)c3ccc(Br)cc3)cc2)C1=O,/,-2,/,/,/
COc1ccc(OC)c(NC2c3ccccc3C(=O)N2Cc2ccc3c(c2)OCO3)c1 (stereo not given),/,-4,-1,1,51*
Cc1ccccc1C(=O)NCCSc1ccccc1,96*,/,14,-14,54*
Cc1c(C(=O)OC2CCCC2)[nH]c2c1C(=O)CC(c1ccco1)C2 (stereo not given),-24,-21,47,-47,-16
O=C(CCS(=O)(=O)c1ccccc1)NC1CCCCC1,105*,22,-12,12,9
CC(Sc1nnc2ccccn12)C(N)=O (stereo not given),2,0,-29,29,76*
COc1ccc(OCC(=O)Nc2ccc3c(c2)nc(CCN2CCCCC2)n3C)cc1,-5,-2,-1,1,63*
SMILES,MITF TRPM1 HTS,Wnt bcat act,SR-BI HDL uptake,SR-BI uptake up,HSF1 activator
CCCCOc1ccc(S(=O)(=O)N2CCCCCC2)cc1,19,/,-12,12,66*
O=C(/C=C/[C@H]1O[C@@H](n2ccc(=O)[nH]c2=O)[C@H](O)[C@@H]1O)N[C@@H](Cc1ccccc1)C(=O)O,/,1,/,/,/
COc1ccc(NC(=O)CCn2c(=S)[nH]c3ccccc3c2=O)cc1Cl,/,-1,/,/,/
CCOC(=O)c1ccc2nc(NC(=O)C(C)C)sc2c1,/,?,52,-52,34
C[C@@H]1CN([C@@H](C)CO)C(=O)CCCn2cc(nn2)CO[C@H]1CN(C)S(=O)(=O)c1cccc(C#N)c1,/,-1,/,/,/
COc1ccccc1OCc1cc(-c2ccccc2)no1,95*,/,12,-12,53*
O=C1COc2ccc(C(=O)COC(=O)c3ccco3)cc2N1,1,7,/,/,5
C[C@@H]1C=CCCO[C@]12C(=O)N(Cc1ccc(Br)cc1)c1ccccc12,/,-1,/,/,/
CCCCNc1c(-c2ccc(SC3CCCCC3)cc2)nc2ccccn12,35,37*,12,-12,-18
CCOc1ccc(N/C=C/C(=O)c2ccc(C)cc2)c([N+](=O)[O-])c1,88*,/,46,-46,17
CCN1CCN(c2nc3c(c(=O)[nH]c(=O)n3C)n2CCSc2nc3ccccc3s2)CC1,/,-3,-24,24,8
C[C@@H]1ON(C)[C@H]2C[C@H]3c4[nH]c5c(-c6ccc(C(F)(F)F)cc6)cccc5c4CCN3C(=O)[C@@H]12,/,-4,/,/,/
Cc1ccc(S(=O)(=O)NCCCNS(=O)(=O)c2ccccc2Br)cc1,-2,-2,-1,1,/
CCOC(=O)c1cnc(SCc2ccccc2)nc1N,107*,/,-2,2,15
Cc1cc(NC(=O)c2ccc(Cl)cc2)no1,106*,27,-3,3,38
O=C(CS(=O)(=O)c1ccccc1)c1cc2ccccc2oc1=O,2,/,-10,10,57*
CCCCNC(=O)C1C(c2ccc(C(F)(F)F)cc2)=Nc2ccccc2N1C(=O)c1cccc2ccccc12 (stereo not given),/,7,/,/,/
O=c1onc(-c2ccccc2)c2ccccc12,/,0,-2,2,1
CCCC(=O)Nc1nc2ccc(C(=O)OCC)cc2s1,92*,20,19,-19,25
COc1ccc(OCC(=O)Nc2cccc(OC)c2)cc1,25,17,-3,3,-2
COc1cccc(/C=N/NC(=O)C(=O)Nc2ccccc2OC(F)(F)C(F)F)c1,5,-6,-2,2,-11
Cc1cccc(N=c2oc3cc(O)ccc3cc2C(N)=O)c1,41,40*,23,/,58*
COc1ccc(CCOC(=O)c2ccc(NC(=O)CC#N)cc2)cc1,-4,1,37,/,-11
COC(=O)c1ccc(Nc2nc(N3CCOCC3)nc(N3CCOCC3)n2)cc1,93*,1,-10,10,0
COc1cc2c(c(OC)c1OC)CC(c1ccccc1)=C(c1ccccc1)CC2NC(=O)C(F)(F)F (stereo not given),/,-4,/,/,/
COc1c(O)cc2oc(-c3ccc(O)cc3)cc(=O)c2c1O,41,39*,-1,1,44
COC(=O)[C@]12C[C@H](CC(=O)NCc3cccc(C(F)(F)F)c3)C(=O)N(CCC3=CCCCC3)C1=C[C@H](COCc1ccccc1)O[C@@H]2C,/,-6,/,/,/
O=[N+]([O-])c1c(NCCCO)cc(Sc2nc3ccccc3s2)c2nonc12,-67,/,41,-41,272*
O=C(N/N=C/c1cc(Cl)ccc1O)c1ccncc1,-62,-4,115*,-115,-4
CCCCOc1ccc(-c2nc(-c3cccnc3)no2)cc1,99*,/,14,-14,22
